ChEMBL document CHEMBL4819086, “Discovery of neuroprotective agents that inhibit human prolyl hydroxylase PHD2” (Bioorg Med Chem, 2021)

Columns and labels:
Egl nine homolog 1 = Egl nine homolog 1 (Homo sapiens, UniProt Q9GZT9); assay: Inhibition of recombinant human PHD2 (181 to 426 residues) using DLDLEMLAPYIPMDDDFQL peptide as substrate preincubated for 15 mins followed by substrate addition and measured after 15 mins by Q-TOF mass spectrometric analysis
How it was run: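 Catalytic domain tPHD2 181–426 at 150 nM final in 50 mM Tris.Cl pH 7.5, 50 mM NaCl, with 0.5% DMSO. Substrate is CODD peptide (C-terminal amide). Enzyme equilibrated with compound for 15 min, then substrate with 2-oxoglutarate added and reacted for 15 min. Hydroxylated product measured by C4 SPE-MS. 11-point 3-fold titrations, normalised to no-enzyme control, IC50 by non-linear regression.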

SH-SY5Y [1] = assay: Neuroprotective activity against H2O2-induced oxidative stress in human SH-SY5Y cells assessed as reduction in rate of cell death pretreated for 2 hrs followed by H2O2 challenge by phase contrast microscopic analysis; assay type: functional, cell-based
How it was run: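 SH-SY5Y cells pretreated with compound for 2 h (3–10 or 10–50 µM), then given 50 µM H2O2. Dead cells counted manually on phase-contrast images. Mean ± SEM from 4 separate cultures, one-way ANOVA with Dunnett's test.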

SH-SY5Y [2] = assay: Cytotoxicity against human SH-SY5Y cells assessed as reduction in cell viability at 100 uM incubated for 24 hrs by MTT assay; assay type: cell-based
How it was run: (§1)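 SH-SY5Y neuroblastoma cells, undifferentiated, grown in DMEM/F12 (43.5% each) with 10% FBS, pyruvate and glutaMAX at 37 C, 5% CO2. Cells harvested at 85–95% confluence and seeded for MTT, treated over 1–100 µM. MTT (0.1 mg/mL) added for 3 h at 37 C. Formazan dissolved in DMSO and read at 570 nm. Normalised to MEM vehicle (100%) and 0.25% triton X-100 (0%) controls.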

SH-SY5Y [3] = assay: Cytotoxicity against human SH-SY5Y cells assessed as reduction in cell viability upto 100 uM incubated for 24 hrs by MTT assay; assay type: cell-based; how it was run: as §1

Chain of Egl nine homolog 1 (Q9GZT9 whole entry, the tested form may be a part): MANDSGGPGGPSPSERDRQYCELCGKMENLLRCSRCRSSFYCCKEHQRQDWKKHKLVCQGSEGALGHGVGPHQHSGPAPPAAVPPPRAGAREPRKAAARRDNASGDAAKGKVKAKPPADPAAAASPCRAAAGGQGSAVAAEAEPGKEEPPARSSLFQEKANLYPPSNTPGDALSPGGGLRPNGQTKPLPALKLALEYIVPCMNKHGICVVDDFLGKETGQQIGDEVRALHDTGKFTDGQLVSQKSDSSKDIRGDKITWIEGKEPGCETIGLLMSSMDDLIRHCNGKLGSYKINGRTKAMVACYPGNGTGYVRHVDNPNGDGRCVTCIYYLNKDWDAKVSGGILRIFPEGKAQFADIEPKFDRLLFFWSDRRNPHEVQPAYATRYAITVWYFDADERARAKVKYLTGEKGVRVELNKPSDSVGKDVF

IC50 (Egl nine homolog 1)	Structure (SMILES)	other results
> 100 µM	O=C(O)CCCN1C(=O)[C@@H]2[C@H](C1=O)[C@H]1C=C[C@@H]2C1	
> 100 µM	CSCCC(CO)NC(=O)Cn1nc(-n2nc(C)cc2C)ccc1=O (stereo unspecified)	
> 100 µM	Cc1cc(NC(=O)c2nn(C)c(C)c2[N+](=O)[O-])no1	
> 100 µM	COc1cccc(NC(=O)COc2ccccc2P(=O)(O)O)c1	
77.7 µM	COC(=O)c1c(NC(=O)C2C(C(=O)O)[C@@H]3C=C[C@H]2CC3)sc(C)c1C (stereo partly specified)	
> 100 µM	COCc1cc(O)nc(Nc2nc(C)c3ccc(C)cc3n2)n1	
> 100 µM	Cn1nc(C(=O)Nc2ccccc2Cl)cc1C(=O)O	

More lines, now with the values behind:

Structure (SMILES)	IC50 (Egl nine homolog 1)	other results
O=C(O)c1cccc(NS(=O)(=O)c2cccc3cccnc23)c1	> 100 µM	
O=C(CCn1cnnn1)N1CCC(O)(c2cccc(C(F)(F)F)c2)CC1	> 100 µM	
CC(C)c1nc2cc(NC(=O)CCn3cnnn3)ccc2n1C	> 100 µM	
Cc1ccc(-n2nc3c(SCC(=O)O)nnc(C)c3c2C)cc1	26 µM	Activity (SH-SY5Y [1]): Dose-Dependent Effect; Activity (SH-SY5Y [2]): Toxic
O=S(=O)(Nc1cc(C(F)(F)F)ccc1Cl)c1cccc2cccnc12	> 100 µM	
C=CCN(CC=C)Cc1c(C)nc2ccccc2c1O	> 100 µM	
Cc1c(Br)c(C(=O)Nc2ccc(Cl)cc2C(F)(F)F)nn1C	> 100 µM	
O=C(Nc1ccccc1-c1nc2ccccc2c(=O)o1)C(F)(F)F	> 100 µM	
O=C1c2ccc3c4c(ccc(c24)C(=O)N1NC(=O)C(F)(F)F)CC3	> 100 µM	
Cc1nc(Sc2ncccc2C(=O)O)n[nH]1	4.09 µM	Activity (SH-SY5Y [3]): Non-Toxic; Activity (SH-SY5Y [1]): Dose-Dependent Effect
